Test results from publication PMC3904508 (Lab on a chip, 2013).

Experiments:
Type in all cases: cell-based
human CFTR [1] = molecular target: T1, human CFTR (Homo sapiens, UniProt P13569); test: Single-shot microfluidics YFP fluorescence iodide influx assay, CFTR
human CFTR [2] = molecular target: T1, human CFTR; test: Conventional plate reader YFP fluorescence iodide influx assay, CFTR
human TMEM16A = molecular target: T2, human TMEM16A (Homo sapiens, UniProt Q5XXA6, DEL476-501); test: Single-shot microfluidics YFP fluorescence iodide influx assay, TMEM16A; conditions: TMEM16A-expressing FRT cells; fitted dose-response, Fig. 4B
T2 sequence (Q5XXA6 with tags, fused parts or gaps isoform Q5XXA6-5 DEL539-564): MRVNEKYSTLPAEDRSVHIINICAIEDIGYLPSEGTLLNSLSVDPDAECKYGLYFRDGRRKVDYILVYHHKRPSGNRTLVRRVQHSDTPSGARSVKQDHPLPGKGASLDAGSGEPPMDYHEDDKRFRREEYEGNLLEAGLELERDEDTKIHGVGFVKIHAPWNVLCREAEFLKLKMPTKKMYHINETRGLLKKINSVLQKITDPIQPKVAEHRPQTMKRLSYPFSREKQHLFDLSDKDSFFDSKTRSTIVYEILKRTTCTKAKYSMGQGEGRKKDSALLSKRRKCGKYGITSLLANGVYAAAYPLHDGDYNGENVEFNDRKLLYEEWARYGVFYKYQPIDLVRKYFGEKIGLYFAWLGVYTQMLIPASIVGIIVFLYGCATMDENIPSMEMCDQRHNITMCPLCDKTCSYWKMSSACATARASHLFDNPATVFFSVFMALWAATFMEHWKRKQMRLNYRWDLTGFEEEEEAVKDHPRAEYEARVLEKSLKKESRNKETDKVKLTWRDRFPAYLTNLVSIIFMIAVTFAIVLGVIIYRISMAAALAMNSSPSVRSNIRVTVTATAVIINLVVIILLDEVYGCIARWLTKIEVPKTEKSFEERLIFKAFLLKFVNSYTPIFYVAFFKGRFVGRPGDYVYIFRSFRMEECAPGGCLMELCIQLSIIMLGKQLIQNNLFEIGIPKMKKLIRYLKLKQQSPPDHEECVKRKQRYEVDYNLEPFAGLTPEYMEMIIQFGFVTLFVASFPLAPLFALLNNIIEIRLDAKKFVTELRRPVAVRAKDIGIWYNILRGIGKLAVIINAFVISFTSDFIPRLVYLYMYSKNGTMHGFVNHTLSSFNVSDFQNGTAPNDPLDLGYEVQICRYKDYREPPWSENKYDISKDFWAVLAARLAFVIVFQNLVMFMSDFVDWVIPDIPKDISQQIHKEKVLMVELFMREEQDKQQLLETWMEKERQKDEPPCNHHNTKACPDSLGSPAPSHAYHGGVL
Summary of the method: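 FRT cells stably co-expressing human TMEM16A (abc isoform) and YFP-F46L/H148Q/I152L were grown 8–24 h at 37 °C under perfusion on fibronectin-coated coverglass. Cells were perfused 10 min with a gradient between PBS and PBS containing 30 μM test compound. Solution was then switched to 70 mM I− plus 50 μM ATP. YFP fluorescence was imaged at 2 Hz, and the Hill equation was fitted.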

T1 sequence (P13569 whole entry): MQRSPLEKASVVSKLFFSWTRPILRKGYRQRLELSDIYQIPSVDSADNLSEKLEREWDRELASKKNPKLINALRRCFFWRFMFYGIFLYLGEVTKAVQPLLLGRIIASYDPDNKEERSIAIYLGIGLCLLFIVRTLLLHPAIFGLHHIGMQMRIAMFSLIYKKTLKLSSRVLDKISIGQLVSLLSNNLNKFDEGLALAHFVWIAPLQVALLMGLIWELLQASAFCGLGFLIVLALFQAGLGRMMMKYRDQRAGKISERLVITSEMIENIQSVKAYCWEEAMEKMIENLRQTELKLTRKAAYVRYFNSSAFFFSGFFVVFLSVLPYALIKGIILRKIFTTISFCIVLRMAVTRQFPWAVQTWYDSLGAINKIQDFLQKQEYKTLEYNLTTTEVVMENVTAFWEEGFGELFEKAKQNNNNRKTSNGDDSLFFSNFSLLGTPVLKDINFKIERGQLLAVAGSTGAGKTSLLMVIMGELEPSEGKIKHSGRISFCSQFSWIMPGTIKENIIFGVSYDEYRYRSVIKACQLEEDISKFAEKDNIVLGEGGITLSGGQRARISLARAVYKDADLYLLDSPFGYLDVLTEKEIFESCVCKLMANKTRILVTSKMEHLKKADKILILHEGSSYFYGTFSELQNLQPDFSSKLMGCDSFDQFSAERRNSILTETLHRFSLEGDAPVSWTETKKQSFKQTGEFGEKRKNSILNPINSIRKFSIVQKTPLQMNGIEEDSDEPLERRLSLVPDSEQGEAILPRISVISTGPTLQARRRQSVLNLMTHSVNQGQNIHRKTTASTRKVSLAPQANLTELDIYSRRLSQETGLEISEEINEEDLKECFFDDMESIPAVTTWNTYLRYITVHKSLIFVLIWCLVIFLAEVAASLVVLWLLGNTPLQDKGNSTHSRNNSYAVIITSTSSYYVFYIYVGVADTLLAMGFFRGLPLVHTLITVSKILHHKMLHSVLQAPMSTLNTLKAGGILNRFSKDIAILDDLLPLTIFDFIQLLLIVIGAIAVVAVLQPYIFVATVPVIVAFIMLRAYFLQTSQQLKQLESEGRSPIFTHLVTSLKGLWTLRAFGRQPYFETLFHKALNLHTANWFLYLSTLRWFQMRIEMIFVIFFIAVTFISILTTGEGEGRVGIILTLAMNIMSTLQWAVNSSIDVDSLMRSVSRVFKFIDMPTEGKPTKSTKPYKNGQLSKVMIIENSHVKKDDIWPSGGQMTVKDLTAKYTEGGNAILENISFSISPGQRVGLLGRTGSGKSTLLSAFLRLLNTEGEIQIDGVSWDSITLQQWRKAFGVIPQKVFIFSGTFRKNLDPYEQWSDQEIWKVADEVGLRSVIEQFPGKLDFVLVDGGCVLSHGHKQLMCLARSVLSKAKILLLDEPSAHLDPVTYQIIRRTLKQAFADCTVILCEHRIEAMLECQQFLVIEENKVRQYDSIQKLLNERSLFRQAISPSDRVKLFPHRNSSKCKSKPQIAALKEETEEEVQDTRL

CFTRinh-172
nH (Hill coefficient, CFTR inhibition, single-shot microfluidics) (human CFTR [1]; CFTR-expressing FRT cells, 5 μM forskolin, fitted dose-response, Fig. 3E): 1.4

C=C[C@@]1(C)CC(=O)[C@]2(O)[C@@]3(C)[C@@H](O)CCC(C)(C)[C@@H]3[C@H](O)[C@H](OC(C)=O)[C@@]2(C)O1 [forskolin]
IC50 (human CFTR [1]): 3.2 ± 0.2 µM | nH (Hill coefficient, CFTR activation, single-shot microfluidics) (human CFTR [1]; CFTR-expressing FRT cells, fitted dose-response, Fig. 3C): 1.8 | IC50 (human CFTR [2]): 2.9 ± 0.4 µM

CCc1c(C)nc(SCC(=O)Nc2nc(-c3ccc(OC)cc3)cs2)[nH]c1=O [TMinh-A01]
nH (Hill coefficient, TMEM16A inhibition, single-shot microfluidics) (human TMEM16A): 2.2
